Here are results for 19 compounds from ChEMBL document CHEMBL4196121, “Meridianin D Analogues Display Antibiofilm Activity against MRSA and Increase Colistin Efficacy in Gram-Negative Bacteria” (ACS Med Chem Lett, 2018).

Data set [1] concerns Klebsiella pneumoniae. Kind of data set: Antibacterial activity against Klebsiella pneumoniae isolate C3 after 16 hrs by broth microdilution assay. The settings on record: […].
The test system of data set [2] is Acinetobacter baumannii. Kind of data set: Antibacterial activity against Acinetobacter baumannii ATCC 19606 after 16 hrs by broth microdilution assay. The data set is classed as organism-based, ATCC 19606 = CIP 70.34 = JCM 6841. The note with it: […].
Data set [3] relates to Klebsiella pneumoniae. As to the kind of experiment: Antibacterial activity against Klebsiella pneumoniae ATCC 2146 expressing NDM1 gene after 16 hrs by broth microdilution assay. The format is organism-based. The note with it: […].
In data set [4] the test system is Acinetobacter baumannii. Kind of data set: Antibacterial activity against Acinetobacter baumannii ATCC 17978 expressing mcr1 gene after 16 hrs by broth microdilution assay. The settings on record: in vitro. The data set is classed as organism-based.
The subject of data set [5] is Escherichia coli. As to the kind of experiment: Antibacterial activity against Escherichia coli ATCC 25922 expressing mcr1 gene after 16 hrs by broth microdilution assay. The data set is classed as organism-based. The settings on record: in vitro.
For data set [6], the system named is Acinetobacter baumannii. Kind of data set: Antibacterial activity against Acinetobacter baumannii isolate 4106 after 16 hrs by broth microdilution assay. The data set is classed as organism-based.
For data set [7], the system named is Acinetobacter baumannii. As to the kind of experiment: Antibacterial activity against Acinetobacter baumannii isolate 3941 after 16 hrs by broth microdilution assay. The data set is classed as organism-based.
The test system of data set [8] is Klebsiella pneumoniae. Kind of data set: Antibacterial activity against Klebsiella pneumoniae isolate B9 after 16 hrs by broth microdilution assay. The settings on record: in vivo.
Data set [9] deals with Escherichia coli. As to the kind of experiment: Antibacterial activity against Escherichia coli ATCC 25922 after 16 hrs by broth microdilution assay. The data set is classed as organism-based.
Data set [10] relates to Acinetobacter baumannii. As to the kind of experiment: Antibacterial activity against Acinetobacter baumannii ATCC 17978 after 16 hrs by broth microdilution assay. The data set is classed as organism-based.
The test system of data set [11] is Acinetobacter baumannii. Kind of data set: Antibacterial activity against Acinetobacter baumannii isolate 5075 after 16 hrs by broth microdilution assay. The format is organism-based.
For data set [12], the system named is Staphylococcus aureus. Kind of data set: Inhibition of biofilm formation in methicillin-resistant Staphylococcus aureus ATCC 43300 after 24 hrs by crystal violet staining based method. The data set is classed as functional, organism-based. The settings on record: for IC50: ATCC 43300, 24 h. The gist of the method: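 Read-out is the IC50, taken as the compound concentration that inhibits 50% of MRSA 43300 biofilm formation.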

In data set [13] the test system is Staphylococcus aureus. Kind of data set: Antibacterial activity against methicillin-resistant Staphylococcus aureus ATCC 43300 after 16 hrs by broth microdilution assay. The format is functional. The settings on record: ATCC 43300, 16 h.

Active and inactive are the calls of the source. The calls are words filed in the database; no cut-off is given here.

On to `Cl.Nc1nccc(-c2cn(Cc3ccccc3)c3ccc(Br)cc23)n1`, for which the MIC against Klebsiella pneumoniae [1], in the data set with Acinetobacter baumannii [2], in the data set on Klebsiella pneumoniae [3], against Acinetobacter baumannii [4], with Escherichia coli [5] and with Acinetobacter baumannii [6] was greater than 200 µM in each case. Moreover, the MIC with Acinetobacter baumannii [7], in the data set on Klebsiella pneumoniae [8], in the data set with Escherichia coli [9], in the data set on Acinetobacter baumannii [10] and in the data set on Acinetobacter baumannii [11] was greater than 200 µM throughout.
Consider `Nc1nccc(-c2c[nH]c3cccc(Br)c23)n1`, for which the IC50 with Staphylococcus aureus [12] was greater than 100 µM.
With `Cl.Nc1nccc(-c2c[nH]c3ccc(Cl)cc23)n1`, the MIC with Klebsiella pneumoniae [1], against Acinetobacter baumannii [2], against Klebsiella pneumoniae [3], against Acinetobacter baumannii [4], against Escherichia coli [5] and against Acinetobacter baumannii [6] was greater than 200 µM throughout. In addition, the MIC against Acinetobacter baumannii [7], in the data set on Klebsiella pneumoniae [8], against Escherichia coli [9], in the data set on Acinetobacter baumannii [10] and in the data set with Acinetobacter baumannii [11] was greater than 200 µM in each case. Moreover, in the data set on Staphylococcus aureus [12], the result was inactive.
In the case of `Cl.Nc1nccc(-c2c[nH]c3ccc(I)cc23)n1`, the MIC against Klebsiella pneumoniae [1] was greater than 200 µM; against Acinetobacter baumannii [2] it was greater than 200 µM; against Staphylococcus aureus [13], 200 µM; against Klebsiella pneumoniae [3] it was greater than 200 µM; with Acinetobacter baumannii [4], greater than 200 µM; against Escherichia coli [5], greater than 200 µM. In addition, the MIC against Acinetobacter baumannii [6], with Acinetobacter baumannii [7], in the data set with Klebsiella pneumoniae [8], against Escherichia coli [9], with Acinetobacter baumannii [10] and with Acinetobacter baumannii [11] was greater than 200 µM each time. The 50% inhibitory concentration (IC50) in the data set with Staphylococcus aureus [12] was determined as 49.3 µM.
Consider `CCCCn1cc(-c2ccnc(N)n2)c2ccc(Br)cc21.Cl`, for which the MIC in the data set on Klebsiella pneumoniae [1], with Acinetobacter baumannii [2], against Klebsiella pneumoniae [3], against Acinetobacter baumannii [4], against Escherichia coli [5] and against Acinetobacter baumannii [6] was greater than 200 µM in each case. The MIC against Acinetobacter baumannii [7], against Klebsiella pneumoniae [8], against Escherichia coli [9], in the data set with Acinetobacter baumannii [10] and in the data set on Acinetobacter baumannii [11] was greater than 200 µM throughout. The compound also came in with an IC50 in the data set with Staphylococcus aureus [12] greater than 100 µM.
Consider `CC(C)Cn1cc(-c2ccnc(N)n2)c2ccc(Br)cc21.Cl`, for which the MIC with Klebsiella pneumoniae [1], against Acinetobacter baumannii [2], with Klebsiella pneumoniae [3], with Acinetobacter baumannii [4], against Escherichia coli [5] and in the data set with Acinetobacter baumannii [6] was greater than 200 µM in each case. The MIC against Acinetobacter baumannii [7], in the data set with Klebsiella pneumoniae [8], against Escherichia coli [9], with Acinetobacter baumannii [10] and against Acinetobacter baumannii [11] was greater than 200 µM in each case. The IC50 in the data set with Staphylococcus aureus [12] was greater than 100 µM.
`CCn1cc(-c2ccnc(N)n2)c2cc(Br)ccc21.Cl`: the MIC is greater than 200 µM in the data set with Klebsiella pneumoniae [1]; greater than 200 µM against Acinetobacter baumannii [2]; 200 µM against Staphylococcus aureus [13]; greater than 200 µM in the data set with Klebsiella pneumoniae [3]; greater than 200 µM with Acinetobacter baumannii [4]; greater than 200 µM with Escherichia coli [5]. Further, the MIC in the data set with Acinetobacter baumannii [6], with Acinetobacter baumannii [7], in the data set with Klebsiella pneumoniae [8], against Escherichia coli [9], in the data set on Acinetobacter baumannii [10] and with Acinetobacter baumannii [11] was greater than 200 µM in each case. Moreover, the midpoint of inhibition in the data set with Staphylococcus aureus [12], the IC50, lay at 66.2 µM.
For the compound `Cl.Nc1nccc(-c2c[nH]c3ccc(F)cc23)n1`, the MIC with Klebsiella pneumoniae [1], against Acinetobacter baumannii [2], against Klebsiella pneumoniae [3], against Acinetobacter baumannii [4], against Escherichia coli [5] and against Acinetobacter baumannii [6] was greater than 200 µM throughout. Further, the MIC against Acinetobacter baumannii [7], in the data set with Klebsiella pneumoniae [8], in the data set with Escherichia coli [9], against Acinetobacter baumannii [10] and against Acinetobacter baumannii [11] was greater than 200 µM throughout. The same compound showed a concentration for half-maximal inhibition (IC50) with Staphylococcus aureus [12] greater than 100 µM.
Regarding `CCNc1nccc(-c2cn(C)c3cc(Br)ccc23)n1.Cl`, the MIC against Klebsiella pneumoniae [1], in the data set with Acinetobacter baumannii [2], against Klebsiella pneumoniae [3], against Acinetobacter baumannii [4], in the data set with Escherichia coli [5] and in the data set on Acinetobacter baumannii [6] was greater than 200 µM throughout. For the same compound, the MIC in the data set on Acinetobacter baumannii [7], in the data set on Klebsiella pneumoniae [8], against Escherichia coli [9], against Acinetobacter baumannii [10] and against Acinetobacter baumannii [11] was greater than 200 µM each time. The result with Staphylococcus aureus [12] was inactive.
Take `Cc1ccc(S(=O)(=O)n2cc(C(=O)/C=C/N(C)C)c3ccc(I)cc32)cc1`: the outcome with Staphylococcus aureus [12] was Active.
Consider `CCn1cc(-c2ccnc(N)n2)c2ccc(Br)cc21.Cl`, for which the MIC is greater than 200 µM in the data set on Klebsiella pneumoniae [1]; greater than 200 µM in the data set on Acinetobacter baumannii [2]; 200 µM in the data set with Staphylococcus aureus [13]; greater than 200 µM with Klebsiella pneumoniae [3]; greater than 200 µM against Acinetobacter baumannii [4]; greater than 200 µM against Escherichia coli [5]. The MIC in the data set on Acinetobacter baumannii [6], with Acinetobacter baumannii [7], in the data set with Klebsiella pneumoniae [8], against Escherichia coli [9], against Acinetobacter baumannii [10] and in the data set with Acinetobacter baumannii [11] was greater than 200 µM each time. Moreover, inhibition in the data set with Staphylococcus aureus [12] was half-maximal at 64 µM (IC50).
Take `Cl.Cn1cc(-c2ccnc(N)n2)c2cc(Br)ccc21`: the MIC against Klebsiella pneumoniae [1], with Acinetobacter baumannii [2], with Klebsiella pneumoniae [3], with Acinetobacter baumannii [4], in the data set with Escherichia coli [5] and in the data set with Acinetobacter baumannii [6] was greater than 200 µM in each case. The MIC against Acinetobacter baumannii [7], against Klebsiella pneumoniae [8], in the data set with Escherichia coli [9], with Acinetobacter baumannii [10] and in the data set with Acinetobacter baumannii [11] was greater than 200 µM each time. This compound also came in with a concentration for half-maximal inhibition (IC50) in the data set with Staphylococcus aureus [12] greater than 100 µM.
In the data set with Staphylococcus aureus [12], `Nc1nccc(-c2c[nH]c3c(Br)cccc23)n1` came in with an IC50 of 99.8 µM.
For `CCCn1cc(-c2ccnc(N)n2)c2ccc(I)cc21.Cl`, the MIC in the data set with Klebsiella pneumoniae [1], in the data set on Acinetobacter baumannii [2], against Klebsiella pneumoniae [3], with Acinetobacter baumannii [4], against Escherichia coli [5] and against Acinetobacter baumannii [6] was greater than 200 µM in each case. In addition, the MIC against Acinetobacter baumannii [7], against Klebsiella pneumoniae [8], against Escherichia coli [9], with Acinetobacter baumannii [10] and in the data set on Acinetobacter baumannii [11] was greater than 200 µM each time. The outcome in the data set on Staphylococcus aureus [12] was inactive.
In the case of `Cl.Nc1nccc(-c2c[nH]c3cc(F)ccc23)n1`, the MIC in the data set on Klebsiella pneumoniae [1], with Acinetobacter baumannii [2], in the data set on Klebsiella pneumoniae [3], with Acinetobacter baumannii [4], in the data set on Escherichia coli [5] and against Acinetobacter baumannii [6] was greater than 200 µM in each case. Besides, the MIC against Acinetobacter baumannii [7], against Klebsiella pneumoniae [8], against Escherichia coli [9], against Acinetobacter baumannii [10] and in the data set with Acinetobacter baumannii [11] was greater than 200 µM each time. For the same compound, in the data set with Staphylococcus aureus [12], the IC50 was greater than 100 µM.
For `Cl.Cn1cc(-c2ccnc(N)n2)c2ccc(Br)cc21`, the MIC against Klebsiella pneumoniae [1] was greater than 200 µM; against Acinetobacter baumannii [2], greater than 200 µM; against Staphylococcus aureus [13], 200 µM; in the data set on Klebsiella pneumoniae [3], greater than 200 µM; against Acinetobacter baumannii [4] it was greater than 200 µM; against Escherichia coli [5] it was greater than 200 µM. Moreover, the MIC in the data set with Acinetobacter baumannii [6], against Acinetobacter baumannii [7], in the data set with Klebsiella pneumoniae [8], against Escherichia coli [9], with Acinetobacter baumannii [10] and in the data set with Acinetobacter baumannii [11] was greater than 200 µM each time. Half-maximal inhibition with Staphylococcus aureus [12] (IC50) was put at 59.6 µM.
With `Cc1ccc(S(=O)(=O)n2cc(C(=O)/C=C/N(C)C)c3ccc(F)cc32)cc1`, in the data set on Staphylococcus aureus [12], the result was Active.
As to `CCCCCn1cc(-c2ccnc(N)n2)c2cc(Br)ccc21.Cl`, the MIC in the data set on Klebsiella pneumoniae [1], in the data set on Acinetobacter baumannii [2], against Klebsiella pneumoniae [3], against Acinetobacter baumannii [4], in the data set with Escherichia coli [5] and in the data set on Acinetobacter baumannii [6] was greater than 200 µM throughout. Further, the MIC in the data set on Acinetobacter baumannii [7], against Klebsiella pneumoniae [8], against Escherichia coli [9], against Acinetobacter baumannii [10] and in the data set on Acinetobacter baumannii [11] was greater than 200 µM in each case. For the same compound, in the data set on Staphylococcus aureus [12], the half-maximal inhibitory concentration (IC50) was greater than 100 µM.
`Cl.Nc1nccc(-c2c[nH]c3cc(I)ccc23)n1`: the MIC in the data set on Klebsiella pneumoniae [1], against Acinetobacter baumannii [2], in the data set with Staphylococcus aureus [13], against Klebsiella pneumoniae [3], against Acinetobacter baumannii [4] and against Escherichia coli [5] was greater than 200 µM each time. The MIC with Acinetobacter baumannii [6], in the data set with Acinetobacter baumannii [7], in the data set with Klebsiella pneumoniae [8], against Escherichia coli [9], against Acinetobacter baumannii [10] and against Acinetobacter baumannii [11] was greater than 200 µM each time. The same compound registered a half-maximal inhibitory concentration (IC50) in the data set on Staphylococcus aureus [12] of 42.5 µM.
